Measured values: paper PMC3985758 (ACS Chemical Biology, 2014)

Experiments:
[1] = tested on: T47D ductal carcinoma cell line; test: Concentration-response proliferation assay, colloidal vs monomeric formulation; format: cell-based
How it was run: (§1)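 Cells seeded at 10,000 cells/cm2 and left to adhere overnight, then dosed in RPMI 1640 with 10% charcoal-stripped FBS. Colloidal formulation: DMSO stock diluted 1000-fold into medium (0.1% DMSO). Monomeric formulation: stock diluted 10-fold in DMSO, then into medium giving 1% DMSO and 0.025% v/v polysorbate 80. Vehicle controls made the same way. Medium refreshed every 12 h over 72 h; cells washed; proliferation by MTS or DAPI nuclei counts, relative to untreated.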

[2] = known aggregators; not among compounds measured by DLS here; cited from earlier work
BT474 = test: Concentration-response proliferation assay, colloidal vs monomeric formulation; format: cell-based
How it was run: as §1

MCF7 = test: as above; format: cell-based
How it was run: as §1

MCF7 cells = conditions: cited from earlier work
MDA-MB-231 cells = test: Concentration-response proliferation assay; format: cell-based
How it was run: as §1

SMILES: C[C@@H](Oc1cc(-c2cnn(C3CCNCC3)c2)cnc1N)c1c(Cl)ccc(F)c1Cl [Crizotinib, crizotinib]
- concentration at which antiproliferative activity is lost [1]: 10 µM
- CAC (critical aggregation concentration) [2]: 19.3 µM

SMILES: C[C@]12CC[C@@H]3c4ccc(O)cc4C[C@@H](CCCCCCCCC[S+]([O-])CCCC(F)(F)C(F)(F)F)[C@H]3[C@@H]1CC[C@@H]2O (stereo partly drawn) [Fulvestrant]
- concentration at which loss of activity is observed (BT474): ≥ 1 µM
- concentration at which loss of activity is observed (MCF7): ≥ 1 µM

SMILES: O=c1c(-c2ccc(O)cc2)coc2cc(O)cc(O)c12 [Genistein]
- concentration of maximum activity of bell-shaped curve (MCF7 cells): 50 µM

SMILES: CNC(=O)c1cc(Oc2ccc(NC(=O)Nc3ccc(Cl)c(C(F)(F)F)c3)cc2)ccn1 [Sorafenib, sorafenib]
- CAC (critical aggregation concentration) [2]: 3.5 µM
- inhibition of cell proliferation (MDA-MB-231 cells; 10 μM, colloidal formulation (0.1% DMSO, no UP 80), 72 h): almost entirely eliminated
- inhibition at 10 µM (MDA-MB-231 cells; Homo sapiens, MDA-MB-231, 72 h, read-out: inhibition of proliferation): ~90%
- concentration at which loss of activity is observed (MDA-MB-231 cells; colloidal formulation, MDA-MB-231): ≥ 10 µM
